Where “and” joins values, the source holds several entries; their conditions need not be identical. Equal entries are not always repeated.
What was measured:
ear pinna [1] = experiment: Skin; format: in vivo, B6C3F1 mice; conditions: dermal, 28 days
Method in brief: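 Female B6C3F1 mice (5/group) received 25 μl/ear daily to the dorsal ears in acetone. About 24 h after the last dose, tissues went into RPMI: both auricular dLNs, half spleen and one ear pinna. Single-cell suspensions were acquired on an LSR II, with populations gated per supplemental strategy and FMO gating controls. Results are mean ± SE, n=5, by one-way ANOVA.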

liver = experiment: Liver histopathology after 28-day dermal exposure; format: in vivo, B6C3F1 mice; conditions: 28 days, mice affected of 5
Method in brief: (§1)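 Female B6C3F1 mice (5/group) received 25 μl/ear on the dorsal ear surfaces daily, with acetone as vehicle. Tissues were formalin-fixed about 24 h after the last dose: liver remainder, half spleen, right kidney and half ear pinna. Sections were paraffin-embedded, cut at 5 μm and stained with H&E. A veterinary pathologist read them per STP guideline and graded 1 (minimal) to 5 (severe) by extent.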

ear pinna [2] = experiment: Ear; format: in vivo, B6C3F1 mice; conditions: dermal, 28 days, mice affected of 5
Method in brief: as §1

[3] = PFAS concentration in pooled urine; format: in vivo, B6C3F1 mice; conditions: 5%, dermal, 28 days; 5 pooled samples
Method in brief: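 Urine was caught in a weigh boat as it was excreted during CO2 euthanasia, about 24 h after the final daily ear dose (25 μl/ear, acetone vehicle; female B6C3F1 mice). The 5 mice per group were pooled, with variable volume. Samples underwent solid-phase extraction and LC/MS/MS, as linear isomer for short-chain analytes and linear plus branched for the comparator. Each group gave a single value without statistics.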

B6C3F1 mice = experiment: Serum chemistries after 28-day dermal exposure; format: in vivo; conditions: 28 days
Method in brief: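 Female B6C3F1 mice received daily dorsal ear application (25 μl/ear, acetone vehicle). About 24 h after the last dose, blood was taken by cardiac puncture. Serum was separated by centrifugation and stored at −20 °C. ALKP, BUN, glucose and cholesterol were read on a Catalyst DX analyzer. Data are mean ± SE of 4–5 mice, ANOVA with Dunnett's; ALKP was also tested by linear regression (p < 0.05).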

liver (caudate) = experiment: Liver gene expression; format: in vivo, B6C3F1 mice; conditions: dermal, 28 days
Method in brief: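 Dosing was daily topical to both dorsal ears (25 μl/ear, acetone vehicle) in female B6C3F1 mice. Liver caudate lobe or half ear pinna was stored in RNAlater and homogenized in RLT buffer. RNA was isolated on RNeasy columns with DNase, and 1–2 μg was reverse-transcribed. TaqMan real-time PCR was read as 2−ΔΔCT vs vehicle, normalized to β-actin. Statistics: ANOVA/Dunnett's, or Kruskal-Wallis/Dunn's for unequal variance.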

Structure (SMILES): O=C(O)C(F)(F)C(F)(F)C(F)(F)C(F)(F)F [PFPeA, perfluoropentanoic acid]
- Ear CD4^+ cell number (ear pinna [1]; 1.25%): 2.55 ± 0.41 × 10^3
- Ear CD4^+ frequency (ear pinna [1]; 1.25%): 2.93 ± 0.23 %
- Ear CD8^+ cell number (ear pinna [1]; 1.25%): 1.38 ± 0.17 × 10^2
- Ear CD8^+ frequency (ear pinna [1]; 1.25%): 0.16 ± 0.02%
- Ear CD45^+ cell number (ear pinna [1]; 1.25%): 8.61 ± 1.11 × 10^4
- Ear CD45^+ frequency (ear pinna [1]; 1.25%): 8.16 ± 0.67%
- Ear CD lib- F4/80+ DCs cell number (ear pinna [1]; 1.25%): 17.60 ± 3.16 × 10^2
- Ear CDllb + F4/80+ DCs cell number (ear pinna [1]; 1.25%): 26.50 ± 4.08 × 10^2
- Ear CDllb- F4/80+ DCs frequency (ear pinna [1]; 1.25%): 2.10 ± 0.37%
- Ear CDllb- F4/80-DCs cell number (ear pinna [1]; 1.25%): 2.15 ± 0.38 × 10^3
- Ear Dendritic Cells cell number (ear pinna [1]; 1.25%): 6.78 ± 0.97 × 10^3
- Ear Dendritic Cells frequency (ear pinna [1]; 1.25%): 7.83 ± 0.37%
- Ear Eosinophils cell number (ear pinna [1]; 1.25%): 2.72 ± 0.51 × 10^3
- Ear Eosinophils frequency (ear pinna [1]; 1.25%): 3.13 ± 0.31%
- Ear NK cell number (ear pinna [1]; 1.25%): 5.64 ± 0.85 × 10^2
- Ear NK frequency (ear pinna [1]; 1.25%): 0.66 ± 0.06%
- Ear Neutrophils cell number (ear pinna [1]; 1.25%): 2.28 ± 0.53 × 10^2
- Ear Neutrophils frequency (ear pinna [1]; 1.25%): 0.27 ± 0.06%
- Ear Total Cellularity (ear pinna [1]; 1.25%): 1.05 ± 0.10 × 10^6
- Ear CD4^+ cell number (ear pinna [1]; 2.5%): 4.65 ± 0.67 × 10^3
- Ear CD45^+ cell number (ear pinna [1]; 2.5%): 10.30 ± 1.26 × 10^4
- Ear CD45^+ frequency (ear pinna [1]; 2.5%): 11.46 ± 1.03 %
- Ear CD lib- F4/80+ DCs cell number (ear pinna [1]; 2.5%): 17.80 ± 3.48 × 10^2
- Ear CDllb + F4/80+ DCs frequency (ear pinna [1]; 2.5%): 4.22 ± 0.51 %
- Ear CDllb- F4/80+ DCs frequency (ear pinna [1]; 2.5%): 1.73 ± 0.22%
- Ear CDllb- F4/80-DCs cell number (ear pinna [1]; 2.5%): 2.79 ± 0.54 × 10^3
- Ear Dendritic Cells cell number (ear pinna [1]; 2.5%): 9.44 ± 2.00 × 10^3
- Ear NK cell number (ear pinna [1]; 2.5%): 5.86 ± 0.63 × 10^2
- Ear NK frequency (ear pinna [1]; 2.5%): 0.57 ± 0.01%
- Ear Neutrophils cell number (ear pinna [1]; 2.5%): 3.16 ± 0.37 × 10^2
- Ear Neutrophils frequency (ear pinna [1]; 2.5%): 0.32 ± 0.05%
- Ear Total Cellularity (ear pinna [1]; 2.5%): 0.88 ± 0.04 × 10^6
- Ear CD4^+ cell number (ear pinna [1]; 5%): 10.80 ± 1.17 × 10^3
- Ear CD4^+ frequency (ear pinna [1]; 5%): 5.64 ± 0.27 %
- Ear CD8^+ cell number (ear pinna [1]; 5%): 8.33 ± 1.57 × 10^2
- Ear CD8^+ frequency (ear pinna [1]; 5%): 0.42 ± 0.04 %
- Ear CD45^+ cell number (ear pinna [1]; 5%): 19.40 ± 2.55 × 10^4
- Ear CD45^+ frequency (ear pinna [1]; 5%): 13.60 ± 0.97 %
- Ear CD lib- F4/80+ DCs cell number (ear pinna [1]; 5%): 45.60 ± 8.63 × 10^2
- Ear CDllb + F4/80+ DCs cell number (ear pinna [1]; 5%): 86.70 ± 10.20 × 10^2
- Ear CDllb + F4/80+ DCs frequency (ear pinna [1]; 5%): 4.51 ± 0.18 %
- Ear CDllb- F4/80+ DCs frequency (ear pinna [1]; 5%): 2.36 ± 0.35%
- Ear CDllb- F4/80-DCs cell number (ear pinna [1]; 5%): 6.19 ± 0.94 × 10^3
- Ear CDllb- F4/80-DCs frequency (ear pinna [1]; 5%): 3.16 ± 0.10 %
- Ear Dendritic Cells cell number (ear pinna [1]; 5%): 20.20 ± 2.65 × 10^3
- Ear Dendritic Cells frequency (ear pinna [1]; 5%): 10.42 ± 0.36 %
- Ear Eosinophils cell number (ear pinna [1]; 5%): 13.50 ± 2.05 × 10^3
- Ear Eosinophils frequency (ear pinna [1]; 5%): 7.35 ± 1.24 %
- Ear NK cell number (ear pinna [1]; 5%): 16.10 ± 4.27 × 10^2
- Ear NK frequency (ear pinna [1]; 5%): 0.80 ± 0.12%
- Ear Neutrophils cell number (ear pinna [1]; 5%): 21.60 ± 8.98 × 10^2
- Ear Neutrophils frequency (ear pinna [1]; 5%): 0.97 ± 0.31 %
- Ear Total Cellularity (ear pinna [1]; 5%): 1.41 ± 0.11 × 10^6
- Liver: Hypertrophy, centrilobular, hepatocyte, Mild (incidence) (liver; 1.25%): 0
- Liver: Hypertrophy, centrilobular, hepatocyte, Minimal (incidence) (liver; 1.25%): 5/ 5 and 5
- Liver: Hypertrophy, centrilobular, hepatocyte, Mild (incidence) (liver; 2.5%): 5/5 and 5
- Liver: Hypertrophy, centrilobular, hepatocyte, Minimal (incidence) (liver; 2.5%): 0
- Liver: Hypertrophy, centrilobular, hepatocyte, Mild (incidence) (liver; 5%): 5/5 and 5
- Liver: Hypertrophy, centrilobular, hepatocyte, Minimal (incidence) (liver; 5%): 0
- Ear: Degeneration/regeneration, cartilage, focal, Mild (incidence) (ear pinna [2]; 1.25%): 0
- Ear: Fibrosis, dermis, focal, Minimal (incidence) (ear pinna [2]; 1.25%): 0
- Ear: Hyperkeratosis, epidermis, focal, Mild (incidence) (ear pinna [2]; 1.25%): 0
- Ear: Hyperkeratosis, epidermis, focal, Minimal (incidence) (ear pinna [2]; 1.25%): 0
- Ear: Hyperplasia, epidermis, focal, Mild (incidence) (ear pinna [2]; 1.25%): 0
- Ear: Hyperplasia, epidermis, focal, Minimal (incidence) (ear pinna [2]; 1.25%): 0
- Ear: Inflammation, mixed cell, dermis, Minimal (incidence) (ear pinna [2]; 1.25%): 0
- Ear: Inflammation, mononuclear cell, dermis, Minimal (incidence) (ear pinna [2]; 1.25%): 0
- Ear: Necrosis, epidermis, multifocal, Minimal (incidence) (ear pinna [2]; 1.25%): 0
- Ear: Degeneration/regeneration, cartilage, focal, Mild (incidence) (ear pinna [2]; 2.5%): 0
- Ear: Fibrosis, dermis, focal, Minimal (incidence) (ear pinna [2]; 2.5%): 0
- Ear: Hyperkeratosis, epidermis, focal, Mild (incidence) (ear pinna [2]; 2.5%): 0
- Ear: Hyperkeratosis, epidermis, focal, Minimal (incidence) (ear pinna [2]; 2.5%): 0
- Ear: Hyperplasia, epidermis, focal, Mild (incidence) (ear pinna [2]; 2.5%): 0
- Ear: Hyperplasia, epidermis, focal, Minimal (incidence) (ear pinna [2]; 2.5%): 4/5 and 4
- Ear: Inflammation, mixed cell, dermis, Minimal (incidence) (ear pinna [2]; 2.5%): 2/5 and 2
- Ear: Inflammation, mononuclear cell, dermis, Minimal (incidence) (ear pinna [2]; 2.5%): 0
- Ear: Necrosis, epidermis, multifocal, Minimal (incidence) (ear pinna [2]; 2.5%): 0
- Ear: Degeneration/regeneration, cartilage, focal, Mild (incidence) (ear pinna [2]; 5%): 0
- Ear: Fibrosis, dermis, focal, Minimal (incidence) (ear pinna [2]; 5%): 4/5 and 4
- Ear: Hyperkeratosis, epidermis, focal, Mild (incidence) (ear pinna [2]; 5%): 0
- Ear: Hyperkeratosis, epidermis, focal, Minimal (incidence) (ear pinna [2]; 5%): 2/5 and 2
- Ear: Hyperplasia, epidermis, focal, Mild (incidence) (ear pinna [2]; 5%): 3/5 and 3
- Ear: Hyperplasia, epidermis, focal, Minimal (incidence) (ear pinna [2]; 5%): 2/5 and 2
- Ear: Inflammation, mixed cell, dermis, Minimal (incidence) (ear pinna [2]; 5%): 4/5 and 4
- Ear: Inflammation, mononuclear cell, dermis, Minimal (incidence) (ear pinna [2]; 5%): 0
- Ear: Necrosis, epidermis, multifocal, Minimal (incidence) (ear pinna [2]; 5%): 0
- urine PFAS concentration [3]: 5600 µg/mL
- serum cholesterol (B6C3F1 mice; 1.25%): decrease
- serum urea nitrogen (BUN), decrease (B6C3F1 mice; 2.5%): 20%
- serum glucose, increase compared to vehicle control (B6C3F1 mice; 5%): 30%
- serum urea nitrogen (BUN), decrease (B6C3F1 mice; 5%): 22%
- serum alanine aminotransferase (ALT) (B6C3F1 mice; any concentration, data not shown): No change
- liver Pltp gene expression (liver (caudate); 2.5%): increase
- liver Pparδ expression (liver (caudate); 2.5%): decreasing
- liver Serpine1 gene expression, increase (liver (caudate); 2.5%): 8 fold
- liver Acox1 gene expression (liver (caudate); 5%): increase
- liver Cd36 gene expression, increase (liver (caudate); 5%): 6.5 fold
- liver Ehhadh gene expression, increase (liver (caudate); 5%): 8.8 fold
- liver Fabp1 gene expression (liver (caudate); 5%): increased
- liver Pltp gene expression (liver (caudate); 5%): increase
- liver Pparγ expression (liver (caudate); 5%): increasing
- liver Pparδ expression (liver (caudate); 5%): decreasing
- liver Serpine1 gene expression, increase (liver (caudate); 5%): 11.3 fold
